Here are results for one molecule from ChEMBL document CHEMBL1649558, “Antiviral activity of chloroquine against human coronavirus OC43 infection in newborn mice” (Antimicrob Agents Chemother, 2009).

Data set [1] concerns Human coronavirus OC43. The data set is described as follows: Antiviral activity against Human coronavirus OC43 infected in human HRT18 cells after 4 days by qRT-PCR analysis. The class given is functional, cell-based. The settings on record: Betacoronavirus 1, HRT-18, 96 h. A digest of the protocol:
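HRT-18 cells were seeded and grown 4 days, then infected with 1 × 10⁶ HCoV-OC43 copies/ml in MEM with 2% FCS, with chloroquine at 0.032–500 μM. After 4 days at 37°C in 5% CO₂, viral RNA in the supernatant was quantified by qRT-PCR against a cRNA standard curve. EC50 is the concentration halving the viral RNA increase relative to untreated infected cells.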
On the technique in general: In qPCR the cycle at which signal appears reflects the starting amount.

Data set [2] can be described thus: Cytotoxicity against human HRT18 cells after 4 days by MTS assay. It is filed as cell-based, HRT-18. The method in brief: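 HRT-18 cells grown in MEM with 10% fetal calf serum, 1% L-glutamine and 1.4% sodium bicarbonate were exposed to a range of compound concentrations for 4 days at 37°C, 5% CO₂. Viable cells were quantified by MTS reduction to formazan, read at 492 nm. CC50 is the concentration reducing viability by 50%.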

A short description of data set [3]: Selectivity index, ratio of CC50 for human HRT18 cells to EC50 for Human coronavirus OC43 infected in human HRT18 cells. The class given is toxicity, cell-based. The settings on record: read-out: Ratio CC50/EC50. A digest of the protocol: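 Index = CC50/EC50. For the EC50, HRT-18 cells were seeded at 6 × 10⁴ per well and grown 4 days. They were then infected with 1 × 10⁶ OC43 copies/ml in 2% serum MEM with 0.032–500 μM compound for 4 days at 37°C. Supernatant RNA was measured by qRT-PCR against a cRNA standard curve. The CC50 came from the MTS viability assay at 4 days.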

Data set [4] deals with Human coronavirus OC43. Briefly: Antiviral activity against Human coronavirus OC43 infected in human HRT18 cells assessed as decrease in viral load at 10 uM treated at the time of infection measured after 28 hrs by qRT-PCR analysis relative to control. The class given is functional. The method in brief:
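Subconfluent HRT-18 monolayers were infected with 4 × 10⁷ HCoV-OC43 genome equivalents/ml, adsorbed 30 min, and washed five times with MEM. Chloroquine (10 μM) was added at infection or at later time points. Supernatant viral RNA was quantified by qRT-PCR at 28 h postinfection. Two independent experiments in duplicate; mean ± SEM.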

Data set [5] concerns Human coronavirus OC43. Briefly: Antiviral activity against Human coronavirus OC43 infected in pregnant C57BL/6 mouse assessed as survival rate at 15 mg/kg, sc administered prepartum. Conditions: Betacoronavirus 1, sc, route subcutaneous. It is filed as functional. A digest of the protocol:
(§1)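 Pregnant C57BL/6 dams were given chloroquine subcutaneously (200 μl; 1, 5 or 15 mg/kg) prepartum or postpartum; controls were untreated. Five-day-old pups were inoculated intracerebrally with 1 × 10³ HCoV-OC43 copies in 10 μl. Mortality was monitored daily, and survivors were followed for 60 days. Survival is surviving pups over total pups; curves were compared by log-rank test.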

The subject of data set [6] is Human coronavirus OC43. Briefly: Antiviral activity against Human coronavirus OC43 infected in pregnant C57BL/6 mouse assessed as survival rate at 15 mg/kg, sc administered postpartum. The class given is functional. The settings on record: Betacoronavirus 1, sc, route subcutaneous. The method in brief:
as §1

Data set [7] concerns Human coronavirus OC43. Briefly: Antiviral activity against Human coronavirus OC43 infected in pregnant C57BL/6 mouse assessed as survival rate at 5 mg/kg, sc administered prepartum. The class given is functional. The settings on record: Betacoronavirus 1, sc, route subcutaneous. The method in brief: as §1
For data set [8], the system named is Human coronavirus OC43. The data set is described as follows: Antiviral activity against Human coronavirus OC43 infected in pregnant C57BL/6 mouse assessed as survival rate at 5 mg/kg, sc administered postpartum. It is filed as functional. The settings on record: Betacoronavirus 1, sc, route subcutaneous. The method in brief:
as §1

In data set [9] the test system is Human coronavirus OC43. The data set is described as follows: Antiviral activity against Human coronavirus OC43 infected in pregnant C57BL/6 mouse assessed as survival rate at 1 mg/kg, sc administered prepartum. The class given is functional. The settings on record: Betacoronavirus 1, sc, route subcutaneous. The method in brief: as §1
For data set [10], the system named is Human coronavirus OC43. Briefly: Antiviral activity against Human coronavirus OC43 infected in pregnant C57BL/6 mouse assessed as survival rate at 1 mg/kg, sc administered postpartum. It is filed as functional. The settings on record: Betacoronavirus 1, sc, route subcutaneous. A digest of the protocol:
as §1

The test system of data set [11] is Human coronavirus OC43. The data set is described as follows: Antiviral activity against Human coronavirus OC43 infected in new born C57BL/6 mouse assessed as survival rate at 15 mg/kg, sc transfered via placenta after administration to pregnant mouse. The class given is functional. The settings on record: Betacoronavirus 1, sc, route subcutaneous.
Data set [12] deals with Human coronavirus OC43. The data set is described as follows: Antiviral activity against Human coronavirus OC43 infected in new born C57BL/6 mouse assessed as survival rate at 15 mg/kg, sc transfered via maternal milk after administration to pregnant mouse. It is filed as functional. Conditions: Betacoronavirus 1, sc, route subcutaneous.
For data set [13], the system named is Human coronavirus OC43. Briefly: Antiviral activity against Human coronavirus OC43 infected in new born C57BL/6 mouse assessed as survival rate at 5 mg/kg, sc transfered via placenta after administration to pregnant mouse. It is filed as functional. Conditions: Betacoronavirus 1, sc, route subcutaneous. The method in brief:
as §1

The test system of data set [14] is Human coronavirus OC43. The data set is described as follows: Antiviral activity against Human coronavirus OC43 infected in new born C57BL/6 mouse assessed as survival rate at 5 mg/kg, sc transfered via maternal milk after administration to pregnant mouse. It is filed as functional. The settings on record: Betacoronavirus 1, sc, route subcutaneous. A digest of the protocol:
as §1

The test system of data set [15] is Human coronavirus OC43. The data set is described as follows: Antiviral activity against Human coronavirus OC43 infected in new born C57BL/6 mouse assessed as survival rate at 1 mg/kg, sc transfered via placenta after administration to pregnant mouse. It is filed as functional. Conditions: Betacoronavirus 1, sc, route subcutaneous. A digest of the protocol:
as §1

Data set [16] deals with Human coronavirus OC43. The data set is described as follows: Antiviral activity against Human coronavirus OC43 infected in new born C57BL/6 mouse assessed as survival rate at 1 mg/kg, sc transfered via maternal milk after administration to pregnant mouse. Conditions: Betacoronavirus 1, sc, route subcutaneous. The class given is functional. The method in brief:
as §1

Molecules are shown by their SMILES.

As a reminder, the EC50 is the concentration giving half of the maximal effect. High values mean a need for much substance, low ones an effect from little substance. A word on the CC50: it is the concentration that lowers cell viability or growth by half. Turning to `CCN(CC)CCCC(C)Nc1ccnc2cc(Cl)ccc12.O=P(O)(O)O.O=P(O)(O)O` (stereo unspecified) [CHLOROQUINE PHOSPHATE], in the data set on Human coronavirus OC43 [1], a half-maximal effect (EC50) was put at 0.306 µM. This molecule returned a CC50 at 96 h in data set [2] of 419 µM. Besides, the selectivity ratio in [3] worked out at 1370. The “fold change (FC)” value in the data set with Human coronavirus OC43 [4] was determined as 100. Besides, the survival at 15 mg/kg in the data set with Human coronavirus OC43 [5] stood at 100%; with Human coronavirus OC43 [6] it was 97.4%; with Human coronavirus OC43 [11] it was 100%; in the data set on Human coronavirus OC43 [12] it was 97.4%. The survival at 5 mg/kg in the data set on Human coronavirus OC43 [7] stood at 92.9%; in the data set with Human coronavirus OC43 [8] it was 83.3%; in the data set with Human coronavirus OC43 [13] it was 92.9%; with Human coronavirus OC43 [14], 83.3%. The survival at 1 mg/kg in the data set on Human coronavirus OC43 [9] came to 33.3%; in the data set on Human coronavirus OC43 [10] it was 0%; with Human coronavirus OC43 [15], 33.3%; in the data set with Human coronavirus OC43 [16], 0%.
